Assay results taken from ChEMBL document CHEMBL1127543, “Dual angiotensin converting enzyme/thromboxane synthase inhibitors” (J Med Chem, 1994).
Activity calls are given as the source filed them. No cut-off for these calls is given here.

Assays:
[1] = target: T1, Angiotensin-converting enzyme (Oryctolagus cuniculus, UniProt P12822); test: Tested for 50% inhibition of Angiotensin converting enzyme(ACE) obtained from rabbit lung (in vitro)
T1 sequence (P12822 whole entry): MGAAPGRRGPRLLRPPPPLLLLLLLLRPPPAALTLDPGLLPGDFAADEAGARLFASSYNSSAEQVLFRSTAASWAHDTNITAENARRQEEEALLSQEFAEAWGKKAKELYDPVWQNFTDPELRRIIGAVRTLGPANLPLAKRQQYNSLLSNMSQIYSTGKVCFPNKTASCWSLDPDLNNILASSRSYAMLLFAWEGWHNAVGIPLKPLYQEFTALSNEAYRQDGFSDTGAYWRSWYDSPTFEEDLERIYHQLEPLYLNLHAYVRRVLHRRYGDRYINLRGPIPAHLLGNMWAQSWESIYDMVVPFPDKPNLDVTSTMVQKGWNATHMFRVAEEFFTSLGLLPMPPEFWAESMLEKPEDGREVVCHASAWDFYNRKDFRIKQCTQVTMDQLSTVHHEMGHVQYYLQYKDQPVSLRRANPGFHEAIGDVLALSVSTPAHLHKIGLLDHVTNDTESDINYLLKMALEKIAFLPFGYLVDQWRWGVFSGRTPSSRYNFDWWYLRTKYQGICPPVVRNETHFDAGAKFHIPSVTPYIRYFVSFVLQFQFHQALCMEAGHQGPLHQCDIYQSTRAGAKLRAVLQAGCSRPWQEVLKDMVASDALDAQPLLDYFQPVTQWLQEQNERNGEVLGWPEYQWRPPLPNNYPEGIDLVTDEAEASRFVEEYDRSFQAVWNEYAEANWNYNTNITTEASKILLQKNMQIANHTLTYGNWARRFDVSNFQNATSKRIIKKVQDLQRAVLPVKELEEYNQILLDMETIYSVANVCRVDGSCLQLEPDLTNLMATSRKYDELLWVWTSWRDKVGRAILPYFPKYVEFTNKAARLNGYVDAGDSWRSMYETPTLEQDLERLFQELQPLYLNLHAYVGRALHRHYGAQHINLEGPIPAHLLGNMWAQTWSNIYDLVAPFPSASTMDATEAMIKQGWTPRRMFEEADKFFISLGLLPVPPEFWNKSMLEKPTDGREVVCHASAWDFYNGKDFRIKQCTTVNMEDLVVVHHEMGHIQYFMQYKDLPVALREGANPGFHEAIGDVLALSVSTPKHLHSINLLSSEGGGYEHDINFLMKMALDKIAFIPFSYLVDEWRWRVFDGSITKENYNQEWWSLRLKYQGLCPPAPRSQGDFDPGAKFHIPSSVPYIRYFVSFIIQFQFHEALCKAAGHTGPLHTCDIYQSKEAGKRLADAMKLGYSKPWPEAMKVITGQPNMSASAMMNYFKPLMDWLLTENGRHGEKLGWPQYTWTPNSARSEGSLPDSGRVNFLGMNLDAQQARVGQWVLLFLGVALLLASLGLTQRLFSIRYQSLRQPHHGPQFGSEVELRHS
Procedure, shortened: (§1)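 ACE was partially purified from rabbit lung and incubated with the synthetic substrate Hip-His-Leu. The hippuric acid product was measured spectrophotometrically. IC50 was read graphically from a range of inhibitor concentrations within the assay's linear range. Each determination was done in duplicate and repeated once.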

Rattus norvegicus [2] = test: Tested for percent inhibition of maximum angiotensin I (AI) pressor response in rats on oral administration of 300 mg/kg after 6 hr; type: functional
Procedure, shortened: (§2)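 Conscious catheterized SHR were prepared as for blood pressure recording. At set times after dosing, angiotensin I was injected intraarterially in 0.5 mL. The rise in arterial pressure was recorded and expressed as percent inhibition of the angiotensin I pressor response.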

Rattus norvegicus [3] = test: Antihypertensive activity was measured in spontaneously hypertensive rat (SHR) by measuring the maximum blood pressure when administered orally at dose of 30 mg/kg after 6 h; type: functional; details: route oral
Procedure, shortened: (§3)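 Conscious, fully ambulatory SHR (250–280 g) were fitted with an arterial catheter led through an infusion swivel inside a protective spring. After 24 h recovery from surgery, rats were housed singly. Mean arterial pressure was recorded continuously after dosing over a 6-h period, with later readings up to 24 h. Rats had chow and tap water freely under a 12-h light cycle.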

Rattus norvegicus [4] = test: Antihypertensive activity was measured in spontaneously hypertensive rat (SHR) by measuring the blood pressure after 24 hours when administered orally at dose of 30 mg/kg; type: functional; details: route oral
Procedure, shortened: (§4)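 Conscious, unrestrained, fully ambulatory SHR (250–280 g) fed normal pellet chow with free access to tap water, on a 12-h light cycle. Oral dosing used a vehicle at 1 mL/kg po. The read-out was the change in mean arterial pressure from control.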

Thromboxane-A synthase [5] = target: T2, Thromboxane-A synthase (Homo sapiens, UniProt P24557); test: Tested for 50% inhibition of thromboxane synthase (TxS) in human platelets (in vitro)
T2 sequence (P24557 whole entry): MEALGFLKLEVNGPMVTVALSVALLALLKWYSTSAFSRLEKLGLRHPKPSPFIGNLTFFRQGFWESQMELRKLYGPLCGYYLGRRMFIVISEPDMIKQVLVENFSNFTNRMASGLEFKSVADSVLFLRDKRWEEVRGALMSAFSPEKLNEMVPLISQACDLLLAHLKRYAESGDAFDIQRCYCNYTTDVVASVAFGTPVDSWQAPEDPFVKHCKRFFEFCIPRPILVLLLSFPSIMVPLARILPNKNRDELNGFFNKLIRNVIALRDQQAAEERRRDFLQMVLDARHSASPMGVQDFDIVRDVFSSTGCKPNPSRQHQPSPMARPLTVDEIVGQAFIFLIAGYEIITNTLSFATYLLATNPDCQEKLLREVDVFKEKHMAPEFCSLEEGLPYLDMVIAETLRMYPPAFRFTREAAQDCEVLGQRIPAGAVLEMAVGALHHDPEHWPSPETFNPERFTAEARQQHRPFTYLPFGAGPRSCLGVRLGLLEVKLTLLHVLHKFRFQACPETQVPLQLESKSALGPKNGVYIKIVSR
Procedure, shortened: (§5)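 IC50 was obtained graphically from a range of compound concentrations within the linear range of the assay. Determinations were made in duplicate and repeated once.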

Rattus norvegicus [6] = test: Tested for percent inhibition of maximum angiotensin I (AI) pressor response in rats on oral administration of 300 mg/kg after 2 hr; type: functional; procedure, shortened: as §2
Rattus norvegicus [7] = test: Tested for percent inhibition of maximum angiotensin I (AI) pressor response in rats on oral administration of 300 mg/kg after 4 hr; type: functional; procedure, shortened: as §2
Rattus norvegicus [8] = test: Antihypertensive activity was measured in spontaneously hypertensive rat (SHR) by measuring the blood pressure on interarterial administration at dose of 1 mg/kg after 4 h; type: functional, Artery; procedure, shortened: as §3
Rattus norvegicus [9] = test: Antihypertensive activity was measured in spontaneously hypertensive rat (SHR) by measuring the maximum blood pressure when administered orally at dose of 10 mg/kg after 4 h; type: functional; details: route oral; procedure, shortened: as §3
Rattus norvegicus [10] = test: Antihypertensive activity was measured in spontaneously hypertensive rat (SHR) by measuring the blood pressure after 24 hours on interarterial administration at dose of 1 mg/kg; Not significant; type: functional, organism-based; parameters: dose 1 mg/kg; details: Artery; procedure, shortened: as §3
Rattus norvegicus [11] = species: Rattus norvegicus; details: 10 mg/kg
Thromboxane-A synthase [12] = target: T2, Thromboxane-A synthase; test: Tested for 50% inhibition of thromboxane synthase (TxS) in human platelets (in vitro); Not active; procedure, shortened: as §5
Rattus norvegicus [13] = test: Antihypertensive activity was measured in spontaneously hypertensive rat (SHR) by measuring the maximum blood pressure when administered orally at dose of 5 mg/kg after 3 h; type: functional; details: route oral; procedure, shortened: as §3
Rattus norvegicus [14] = test: Antihypertensive activity was measured in spontaneously hypertensive rat (SHR) by measuring the blood pressure after 24 hours when administered orally at dose of 5 mg/kg; type: functional; details: route oral; procedure, shortened: as §4
[15] = target: T1, Angiotensin-converting enzyme; test: Tested for 50% inhibition of Angiotensin converting enzyme(ACE) obtained from rabbit lung (in vitro); Not active; procedure, shortened: as §1

Row | IC50 [1] [nM] | IC50 (Thromboxane-A synthase [5]) [nM] | IC50 (Thromboxane-A synthase [12]) | IC50 [15] | SMILES | further results
1 | 10 | 18 | – | – | CNCCN(CCCC[C@H](N[C@H]1CCc2ccccc2N(CC(=O)[O-])C1=O)C(=O)[O-])C(=O)CCCCCc1c(-c2cccnc2)n(C)c2ccc(Cl)cc12.[Na+].[Na+] | inhibition in vivo at 300 mg/kg (Rattus norvegicus [2]): 71%; Max delta BP (Rattus norvegicus [3]): -39 mmHg; Delta blood pressure (Rattus norvegicus [4]): -20 mmHg
2 | 12 | 20 | – | – | Cn1c(-c2cccnc2)c(CCCCCC(=O)N2CCC(NCCCC[C@H](N[C@@H]3CCc4ccccc4N(CC(=O)[O-])C3=O)C(=O)[O-])CC2)c2cc(Cl)ccc21.[Na+].[Na+] | inhibition in vivo at 300 mg/kg (Rattus norvegicus [6]): 76%; inhibition in vivo at 300 mg/kg (Rattus norvegicus [7]): 51%; Max delta BP (Rattus norvegicus [8]): -24 mmHg; Max delta BP (Rattus norvegicus [9]): -35 mmHg; Delta blood pressure (Rattus norvegicus [10]): inactive; Delta blood pressure (Rattus norvegicus [11]): inactive
3 | 8 | – | Not Active | – | O=C(O)CN1C(=O)[C@@H](N[C@@H](CCc2ccccc2)C(=O)O)C[C@@H](O)c2ccccc21 | –
4 | – | – | Not Active | – | CCOC(=O)C(CCc1ccccc1)NC(C)C(=O)N1CCC[C@H]1C(=O)O (single isomer, unassigned) | inhibition in vivo at 300 mg/kg (Rattus norvegicus [6]): 100%; Max delta BP (Rattus norvegicus [13]): -28 mmHg; Delta blood pressure (Rattus norvegicus [14]): -17 mmHg
5 | – | – | – | Not Active | Cc1c(-c2cccnc2)n(CCCCCCCC(=O)O)c2ccccc12 | –
6 | 2 | – | Not Active | – | CCOC(=O)[C@H](CCc1ccccc1)N[C@H]1CCc2ccccc2N(CC(=O)O)C1=O [BENAZEPRIL] | –
7 | – | – | – | Not Active | Cn1c(-c2cccnc2)c(CCCCCC(=O)O)c2cc(Cl)ccc21 | –
8 | 6 | – | – | – | CC(=O)O[C@@H]1C[C@H](N[C@@H](CCc2ccccc2)C(=O)O)C(=O)N(CC(=O)O)c2ccccc21 | –
9 | – | 100 | – | Not Active | Cc1c(-c2cccnc2)n(CCCCP(=O)(O)O)c2ccccc12 | –
10 | 30 | 20 | – | – | Cc1c(-c2cccnc2)n(CCCCP(=O)(O)OC2CCc3ccccc3N(CC(=O)O)C2=O)c2ccccc12 (stereo not drawn) | –
